Results: paper PMC11865470 (Communications Biology, 2025)

Key:
Assay type in all cases: cell-based
[1] = molecular target: T1, KV4.3 (Rattus norvegicus, UniProt Q62897); assay: whole-cell patch-clamp, off-target channel, 10 μM compound
T1 sequence (Q62897 1-611 isoform Q62897-3): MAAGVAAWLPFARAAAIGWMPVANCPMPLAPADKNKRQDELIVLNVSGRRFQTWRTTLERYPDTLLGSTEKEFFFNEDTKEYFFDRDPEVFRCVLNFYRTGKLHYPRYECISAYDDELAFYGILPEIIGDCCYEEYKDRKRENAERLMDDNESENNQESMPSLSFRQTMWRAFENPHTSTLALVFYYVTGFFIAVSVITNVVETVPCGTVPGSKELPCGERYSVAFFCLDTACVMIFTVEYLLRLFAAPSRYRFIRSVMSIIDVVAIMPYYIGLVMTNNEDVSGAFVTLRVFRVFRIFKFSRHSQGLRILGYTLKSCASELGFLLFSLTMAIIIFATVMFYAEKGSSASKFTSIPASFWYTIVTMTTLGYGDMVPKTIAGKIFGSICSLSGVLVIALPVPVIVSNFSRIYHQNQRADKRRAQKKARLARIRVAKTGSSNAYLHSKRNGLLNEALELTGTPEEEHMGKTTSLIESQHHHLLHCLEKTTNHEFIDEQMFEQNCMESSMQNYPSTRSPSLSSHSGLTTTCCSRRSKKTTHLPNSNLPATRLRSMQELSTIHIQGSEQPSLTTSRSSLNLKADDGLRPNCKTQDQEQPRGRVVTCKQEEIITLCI
Summary of the method: (§1)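 KV channels in transiently transfected HEK293T cells, whole-cell. Pipette (mM): 140 KCl, 2.5 MgCl2, 11 EGTA, 10 HEPES, pH 7.4. Bath (mM): 145 NaCl, 2.8 KCl, 2 CaCl2, 1 MgCl2, 10 glucose, 10 HEPES, pH 7.4. 0.1% DMSO bath applied, then 10 μM test compound. DMSO vs compound inhibition ratio compared by unpaired t-test, n = 5.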

[2] = molecular target: T2, mouse Otop2 (mOtop2) (Mus musculus, UniProt Q80SX5); assay: whole-cell patch-clamp, pH 5.5-evoked currents; settings: 10 μM
T2 sequence (Q80SX5 1-563): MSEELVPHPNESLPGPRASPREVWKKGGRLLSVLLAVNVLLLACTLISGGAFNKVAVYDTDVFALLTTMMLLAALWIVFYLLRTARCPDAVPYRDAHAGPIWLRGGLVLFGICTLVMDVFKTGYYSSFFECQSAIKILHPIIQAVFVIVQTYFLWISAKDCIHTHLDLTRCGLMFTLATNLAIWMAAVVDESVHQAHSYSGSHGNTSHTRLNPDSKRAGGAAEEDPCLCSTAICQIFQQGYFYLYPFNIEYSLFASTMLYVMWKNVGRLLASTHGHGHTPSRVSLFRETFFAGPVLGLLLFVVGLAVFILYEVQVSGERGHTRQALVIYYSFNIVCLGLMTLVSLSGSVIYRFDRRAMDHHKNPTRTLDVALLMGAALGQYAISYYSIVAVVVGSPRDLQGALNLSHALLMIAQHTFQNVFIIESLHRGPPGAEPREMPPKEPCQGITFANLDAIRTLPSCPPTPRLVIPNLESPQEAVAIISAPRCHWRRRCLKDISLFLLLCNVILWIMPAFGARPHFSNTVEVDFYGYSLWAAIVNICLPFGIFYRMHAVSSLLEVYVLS
Summary of the method: (§2)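 Channel plasmid (2.5 μg) was co-transfected with EGFP plasmid (0.5 μg) using Lipofectamine 2000 into PAC-knockout HEK293T cells. Whole-cell recording 16–24 h after seeding, with Cs-aspartate pipette solution (pH 7.3). Currents evoked by pH 5.5 bath (160 mM NMDG-Cl, 2 mM CaCl2, 10 mM MES); test compound 10 μM.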

[3] = molecular target: T3, Otop1 channels from human origin (hOtop1) (Homo sapiens, UniProt Q7RTM1); assay: whole-cell patch-clamp, pH 5.5-evoked currents; settings: 10 μM
T3 sequence (Q7RTM1 1-612): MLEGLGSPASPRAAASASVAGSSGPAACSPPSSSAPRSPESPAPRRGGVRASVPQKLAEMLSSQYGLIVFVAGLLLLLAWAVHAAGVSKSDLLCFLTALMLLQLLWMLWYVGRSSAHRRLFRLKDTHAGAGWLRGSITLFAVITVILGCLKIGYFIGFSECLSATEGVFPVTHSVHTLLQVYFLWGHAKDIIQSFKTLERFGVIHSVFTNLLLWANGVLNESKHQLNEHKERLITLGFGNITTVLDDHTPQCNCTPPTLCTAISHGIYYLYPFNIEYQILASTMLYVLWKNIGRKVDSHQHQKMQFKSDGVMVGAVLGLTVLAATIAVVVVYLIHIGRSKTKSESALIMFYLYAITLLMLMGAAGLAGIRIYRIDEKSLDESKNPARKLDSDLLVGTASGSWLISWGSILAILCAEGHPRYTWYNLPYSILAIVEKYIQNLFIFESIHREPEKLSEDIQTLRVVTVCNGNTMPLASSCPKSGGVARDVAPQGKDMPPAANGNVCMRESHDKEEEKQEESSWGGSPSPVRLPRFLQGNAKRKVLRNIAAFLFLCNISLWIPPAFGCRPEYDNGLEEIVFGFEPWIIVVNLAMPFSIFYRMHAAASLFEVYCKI
Summary of the method: as §2

[4] = molecular target: T4, KV4.2 (Rattus norvegicus, UniProt Q63881); assay: whole-cell patch-clamp, off-target channel, 10 μM compound; settings: for sensitivity of channel to compound: vs 0.1% DMSO
T4 sequence (Q63881 1-630): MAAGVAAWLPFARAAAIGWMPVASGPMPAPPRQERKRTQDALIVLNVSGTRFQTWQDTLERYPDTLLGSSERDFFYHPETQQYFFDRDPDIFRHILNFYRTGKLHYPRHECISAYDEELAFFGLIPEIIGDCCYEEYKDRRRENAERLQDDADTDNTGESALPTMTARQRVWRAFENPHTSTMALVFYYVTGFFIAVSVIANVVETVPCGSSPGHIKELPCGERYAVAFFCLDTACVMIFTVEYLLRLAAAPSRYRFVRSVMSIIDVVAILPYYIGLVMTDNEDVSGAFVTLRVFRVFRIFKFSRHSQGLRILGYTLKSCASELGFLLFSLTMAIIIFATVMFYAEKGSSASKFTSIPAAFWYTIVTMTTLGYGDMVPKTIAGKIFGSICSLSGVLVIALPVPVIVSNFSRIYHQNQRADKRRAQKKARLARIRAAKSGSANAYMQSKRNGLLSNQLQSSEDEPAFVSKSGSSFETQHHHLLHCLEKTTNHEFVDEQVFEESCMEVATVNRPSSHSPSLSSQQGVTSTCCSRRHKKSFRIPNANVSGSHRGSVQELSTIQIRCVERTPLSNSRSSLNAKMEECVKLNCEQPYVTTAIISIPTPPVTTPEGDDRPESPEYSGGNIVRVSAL
Summary of the method: as §1

Row | sensitivity of channel to compound ([1]; vs 0.1% DMSO) | effect on pH 5.5-evoked mOtop2 currents [2] | effect on hOtop1 currents [3] | sensitivity of channel to compound [4] | inhibition ratio [1] [%] | inhibition ratio [4] [%] | SMILES
1 | completely resistant | did not affect | potent potentiation effects | completely resistant | – | – | Cc1cc(NC(=O)c2ccc(Br)o2)ccc1NC(=O)c1ccco1 [B2FAMP, 5-Bromo-N-[4-(2-furoylamino)-3-methylphenyl]-2-furamide]
2 | – | did not affect | potent potentiation effects | – | 12.9 | 14.3 | CC(C)c1noc2ncc(C(=O)c3ccccc3O)cc12 [HIMOP, (2-hydroxyphenyl)-(3-propan-2-yl-5-isoxazolo[5,4-b]pyridinyl)methanone]
3 | – | did not affect | potent potentiation effects | completely resistant | 7.0 | – | Cc1ccc(C(=O)Nc2ccc3ccccc3c2)o1 [MFaN, 5-methyl-N-2-naphthyl-2-furamide]
